Measured values from ChEMBL document CHEMBL3286252, “Synthesis, biological evaluation and structure-activity relationship of new GABA uptake inhibitors, derivatives of 4-aminobutanamides” (Eur J Med Chem, 2014).
Activity calls are given as the source filed them.

Experiments:
Mus musculus [1] = assay: Anticonvulsant activity against pentylenetetrazole-induced seizure in albino Swiss (CD-1) mouse assessed as prolongation of latency time to first seizure episode at 100 mg/kg, ip administered 60 mins prior to PTZ challenge; assay type: functional; conditions: route intraperitoneal
Procedure, shortened: (§1)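 Male CD-1 mice (18–22 g) given compound or vehicle i.p. 60 min before PTZ 100 mg/kg s.c. Each mouse was then caged alone and watched for 30 min for clonic seizures, meaning whole-body clonus lasting >3 s with loss of righting reflex. Recorded: latency to first clonus, number of seizure episodes, and deaths within 30 min. Analysis: ANOVA/Dunnett or t-test; mortality by Fisher's exact test; 7–10 mice per group.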

Mus musculus [2] = assay: Toxicity in albino Swiss (CD-1) mouse assessed as motor impairment at 30 to 100 mg/kg, ip measured after 60 mins by rotarod test; assay type: organism-based; parameters: dose 30-100 mg/kg, route intraperitoneal; conditions: in vivo, 1 h
Procedure, shortened: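 Mice were trained for 3 days at 18 rpm on a rod of 2 cm diameter. At least 24 h after the last training, they were given 30 or 100 mg/kg or vehicle (1% Tween 80) i.p. 60 min before testing at 6, 18, then 24 rpm. Impairment was defined as failing to stay on the rod for 1 min; mean time on the rod was recorded.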

Mus musculus [3] = assay: Anticonvulsant activity against pentylenetetrazole-induced seizure in albino Swiss (CD-1) mouse assessed as prolongation of latency time to first seizure episode at 30 mg/kg, ip administered 60 mins prior to PTZ challenge; assay type: functional, organism-based; parameters: dose 30 mg/kg; procedure, shortened: as §1
Mus musculus [4] = assay: Anticonvulsant activity against pentylenetetrazole-induced seizure in albino Swiss (CD-1) mouse assessed as decrease in mortality rate at 30 to 100 mg/kg, ip administered 60 mins prior to PTZ challenge; assay type: functional, organism-based; procedure, shortened: as §1
Mus musculus [5] = assay: Anticonvulsant activity in albino Swiss (CD-1) mouse assessed as current intensity required to induce 50% tonic hind limb extensions at 100 mg/kg, ip after 60 mins by electroconvulsive threshold test (reference value: 6.61 mA); assay type: functional, Hindlimb; conditions: route intraperitoneal
Mus musculus [6] = assay: Anticonvulsant activity in albino Swiss (CD-1) mouse assessed as protection against electrically-induced tonic hind limb extension at 30 to 100 mg/kg measured after single electroshock by maximal electroshock test; assay type: functional, organism-based; conditions: Hindlimb
Procedure, shortened: (§2)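 Mice received a 25 mA, 0.2 s stimulus through auricular electrodes. The endpoint was tonic extension of the hind limbs after a single shock, scored in vehicle- and drug-treated groups.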

Mus musculus [7] = assay: Anticonvulsant activity against pentylenetetrazole-induced seizure in albino Swiss (CD-1) mouse assessed as decrease in seizure episodes at 100 mg/kg, ip administered 60 mins prior to PTZ challenge; assay type: functional; conditions: route intraperitoneal
Procedure, shortened: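 Male CD-1 mice, 18–22 g, given compound or vehicle i.p. 60 min before PTZ 100 mg/kg s.c. Each mouse observed alone for 30 min for clonic seizures: whole-body clonus over 3 s with loss of righting reflex. Read-outs: latency to first clonus, number of seizure episodes, and deaths within 30 min. Groups of 7–10 mice, compared with vehicle.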

Mus musculus [8] = assay: Anticonvulsant activity in albino Swiss (CD-1) mouse assessed as protection against seizures at 100 mg/kg, ip after 60 mins by electroconvulsive threshold test; assay type: functional, organism-based; parameters: dose 100 mg/kg
Mus musculus [9] = assay: Anticonvulsant activity against pentylenetetrazole-induced seizure in albino Swiss (CD-1) mouse assessed as decrease in seizure episodes at 15 mg/kg, ip administered 60 mins prior to PTZ challenge; assay type: functional; conditions: route intraperitoneal; procedure, shortened: as §1
[10] = Toxicity in albino Swiss (CD-1) mouse assessed as mortality at 100 mg/kg measured after electroshock exposure; assay type: organism-based; parameters: dose 100 mg/kg; conditions: in vivo, read-out: Activity
Procedure, shortened: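 Male CD-1 mice given 100 mg/kg i.p. 60 min before the maximal electroshock test. Stimulus 25 mA for 0.2 s through auricular electrodes; endpoint tonic hind-limb extension. Deaths after the shock compared with the vehicle group.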

Mus musculus [11] = assay: Toxicity in albino Swiss (CD-1) mouse assessed as mortality at 100 mg/kg, ip measured after single electroconvulsive electroshock exposure; assay type: organism-based; parameters: dose 100 mg/kg, route intraperitoneal; conditions: in vivo
Procedure, shortened: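 Male CD-1 mice given 100 mg/kg i.p. 60 min before electroconvulsive threshold testing. Groups shocked at graded currents to give 10–90% of animals with seizures; CS50 for tonic hind-limb extension estimated by log-probit. Mortality noted after a single electroconvulsive shock, compared with controls.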

Mus musculus [12] = assay: Anticonvulsant activity against pentylenetetrazole-induced seizure in albino Swiss (CD-1) mouse assessed as delay in onset of seizures at 15 mg/kg, ip administered 60 mins prior to PTZ challenge; assay type: functional; conditions: route intraperitoneal; procedure, shortened: as §1
Mus musculus [13] = assay: Anticonvulsant activity in albino Swiss (CD-1) mouse assessed as protection against electrically-induced tonic hind limb extension at 30 mg/kg by maximal electroshock test; assay type: functional, organism-based; parameters: dose 30 mg/kg; conditions: Hindlimb; procedure, shortened: as §2
Mus musculus [14] = assay: Anticonvulsant activity against pilocarpine-induced seizure in albino Swiss (CD-1) mouse assessed as prolongation of latency time to seizures at 70 mg/kg, ip administered 60 mins before pilocarpine challenge; assay type: functional; conditions: route intraperitoneal
Procedure, shortened: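 CD-1 mice received compound or vehicle (1% Tween 80) i.p. 60 min before pilocarpine 400 mg/kg i.p. Scopolamine butylbromide 1 mg/kg i.p. was given 45 min before pilocarpine. 7–8 mice per group; Student's t-test versus vehicle; mean ± SEM.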

Mus musculus [15] = assay: Anticonvulsant activity in albino Swiss (CD-1) mouse assessed as decrease in animals with tonic hind limb extensions at 100 mg/kg by maximal electroshock test; assay type: functional; conditions: Hindlimb; procedure, shortened: as §2
Mus musculus [16] = assay: Anticonvulsant activity against pentylenetetrazole-induced seizure in albino Swiss (CD-1) mouse assessed as delay in onset of seizures at 30 mg/kg, ip administered 60 mins prior to PTZ challenge; assay type: functional; conditions: route intraperitoneal; procedure, shortened: as §1
Mus musculus [17] = assay: Anticonvulsant activity against pilocarpine-induced seizure in albino Swiss (CD-1) mouse assessed as prolongation of latency time to death at 70 mg/kg, ip administered 60 mins before pilocarpine challenge; assay type: functional; conditions: route intraperitoneal
Procedure, shortened: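 Male CD-1 mice dosed i.p. with compound or vehicle (1% Tween 80). Scopolamine butylbromide 1 mg/kg i.p. given 45 min before pilocarpine; pilocarpine 400 mg/kg i.p. given 60 min after compound. Observed 1 h. Latency to tonic-clonic seizure and latency to death recorded, cut-off 60 min. 7–8 mice per group, mean ± SEM, Student's t-test against vehicle.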

Mus musculus [18] = assay: Anticonvulsant activity against pentylenetetrazole-induced seizure in albino Swiss (CD-1) mouse assessed as decrease in mortality rate at 30 mg/kg, ip administered 60 mins prior to PTZ challenge; assay type: functional, organism-based; parameters: dose 30 mg/kg; procedure, shortened: as §1

Row | Compound | Activity (Mus musculus [1]) [%] | Activity (Mus musculus [2]) | Activity (Mus musculus [3]) | inhibition (Mus musculus [4]) | CS50 (Mus musculus [5]) [mA] | Activity (Mus musculus [6]) | inhibition in vivo at 100 mg/kg (Mus musculus [7]) [%] | Activity (Mus musculus [8]) | inhibition in vivo at 15 mg/kg (Mus musculus [9]) [%] | mortality [10] [%] | Activity (Mus musculus [11]) | Activity (Mus musculus [12]) [%] | Activity (Mus musculus [13]) | Activity (Mus musculus [14]) [%] | inhibition in vivo at 100 mg/kg (Mus musculus [15]) [%] | Activity (Mus musculus [16]) [%] | Activity (Mus musculus [17]) [%] | inhibition (Mus musculus [18])
1 | NCCC(C(=O)NCc1ccccc1Cl)N1CCN(C(c2ccccc2)c2ccccc2)CC1 (centres undefined) | 100 | Non-toxic | inactive | Active | 6.22 | inactive | 53 |  |  |  |  |  |  |  |  |  |  | 
2 | NCCC(C(=O)NCc1ccc(Cl)cc1)N1CCN(C(c2ccccc2)c2ccccc2)CC1 (centres undefined) |  | Non-toxic |  |  |  |  |  | inactive | 58 | 65 | Toxic | 58 | inactive | 113.4 | 44 | 217 | 71.1 | Active
